Columns and labels:
[1] = system: angiogenesis in vivo; settings: Table VII; source Fibronectin, others; ref Eijan et al., 1991; cited from earlier work
[2] = system: Bovine adrenal capillary endothelial cells; assay: endothelial cell migration in an inverted modified Boyden chamber; assay type: cell-based
Outline: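 Bovine capillary endothelial cells at passages 10-15 were starved 24 h in DME/0.1% BSA and adhered 1-2 h at 37°C to a gelatinized filter. The chamber was reinverted, with test material in the top well, and incubated 3-4 h at 37°C. Migrated cells were counted in 10 high-power fields, in quadruplicate, with experiments repeated at least twice. Results were expressed as % of positive-control migration after background subtraction and corrected for >10% detachment.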

[3] = system: neovascularization in the rat cornea; assay: rat cornea neovascularization assay; assay type: in vivo; settings: Table I, Hydron pellets with TSP1 protein or fragments at 25-30 nM, without bFGF, vigorous vessel ingrowth from the limbus at 7 d = positive

G R G D
Small Peptides Able to Inhibit Angiogenesis In Vivo [1]: Able to Inhibit Angiogenesis In Vivo

SPWD I C*SVTC*GGGVQKRSK [Mal III]
ED50 for inhibition of migration with pure recombinant bFGF as inducer ([2]; retest of peptide with recombinant bFGF instead of conditioned media): 7 µM

TGF beta 1: Recombinant TGFβ1 purchased from R & D Sys. [reference compound]
concentrations that stimulated endothelial cell migration ([2]; TGFβ dose response, Fig. 8): 0.04 to 0.4 pM

TSP: Human thrombospondin-1 purified from platelet releasate, 450-kD trimer
Migration of endothelial cells to upper chamber (%), Control, with bFGF ([2]; Table VI, bFGF 10 ng/ml plus TGFβ 0.2 ng/ml or TSP 2.5 µg/ml, no antiserum): < 1% | ability to block endothelial cell migration stimulated by bFGF ([2]; bFGF 10 ng/ml, Fig. 4 b): complete inhibition | Positive corneas/number implanted, Alone [3]: 0/5

bFGF: Recombinant bFGF, inducer and positive control [reference compound]
Migration of endothelial cells to upper chamber (%), Control ([2]; Table VI, addition alone: TGFβ 1 pg/ml or bFGF 10 ng/ml, no antiserum): 100%
